Assay results taken from ChEMBL document CHEMBL3525900, “Pharmacokinetics, distribution, and metabolism of [14C]sunitinib in rats, monkeys, and humans” (Drug Metab Dispos, 2012).

How the values were obtained:
Rattus norvegicus = assay: Apparent terminal half life as total radioactivity in male Sprague-Dawley rat plasma at 15 mg/kg, po administered as single dose by LC/MS/MS analysis; assay type: ADME, organism-based; parameters: dose 15 mg/kg, dosed compound name [14C]Sunitinib, route oral; settings: in vivo
How it was run: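 Single dose of [14C]sunitinib L-malate as free base, 50 µCi/kg. IV dose was 5 mg/kg by tail vein in 5 females. Oral dose was 15 mg/kg by gavage in 3 females and 3 males. Total radioactivity was by scintillation counting. […] Cmax was read from raw data, t½ by log-linear regression, AUC by linear trapezoidal rule.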

Liver [1] = assay: Drug concentration in male Lister Hooded pigmented rat liver assessed as radioactivity per gram of tissue at 20 mg/kg administered as single dose via gastric gavage measured after 72 hrs by autoradiographic analysis; assay type: ADME, organism-based; parameters: dose 20 mg/kg, dosed compound name [14C]Sunitinib; settings: in vivo, po
[2] = Drug recovery in urine of male Sprague-Dawley rat at 15 mg/kg, po administered as single dose during 0 to 72 hrs by liquid scintillation counting; assay type: ADME, organism-based; parameters: dose 15 mg/kg, dosed compound name [14C]Sunitinib, route oral; settings: in vivo
Liver [3] = assay: Drug concentration in male albino rat liver assessed as radioactivity per gram of tissue at 20 mg/kg administered as single dose via gastric gavage measured after 24 hrs by autoradiographic analysis; assay type: ADME, organism-based; parameters: dose 20 mg/kg, dosed compound name [14C]Sunitinib; settings: in vivo, po
Brain [4] = assay: Drug concentration in female albino rat brain assessed as radioactivity per gram of tissue at 20 mg/kg administered as single dose via gastric gavage measured after 3 hrs by autoradiographic analysis; assay type: ADME, organism-based; parameters: dose 20 mg/kg, dosed compound name [14C]Sunitinib; settings: in vivo, po
How it was run: (§1)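 Sprague Dawley (albino) rats, ca 7-8 weeks old, received a single gastric-gavage dose of [14C]sunitinib L-malate at 20 mg/kg (15 mg freebase/kg, 100 µCi/kg). One animal per sex killed by CO2 at 3, 6, 24, 72 and 168 h, then frozen in CO2/hexane. 30 µm sagittal sections were cut and freeze-dried. Radioactivity per gram quantified by whole-body autoradiography using regression against standards. LOQ 0.04–0.06 µg freebase equiv/g.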

Lung = assay: Drug concentration in female albino rat lung assessed as radioactivity per gram of tissue at 20 mg/kg administered as single dose via gastric gavage measured after 3 hrs by autoradiographic analysis; assay type: ADME, organism-based; parameters: dose 20 mg/kg, dosed compound name [14C]Sunitinib; settings: in vivo, po
How it was run: (§2)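 Sprague Dawley albino rats, ca 7-8 weeks old, dosed once by gastric gavage with [14C]sunitinib L-malate (15 mg freebase/kg, 100 µCi/kg). One male and one female killed by CO2 at 3, 6, 24, 72 and 168 h. Carcasses frozen in solid CO2/hexane, embedded and cut into 30 µm sagittal sections, then freeze-dried. Radioactivity quantified by whole-body autoradiography against standards by regression, background subtracted.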

Ovary [5] = assay: Drug concentration in female albino rat ovary assessed as radioactivity per gram of tissue at 20 mg/kg administered as single dose via gastric gavage measured after 3 hrs by autoradiographic analysis; assay type: ADME, organism-based, Female gonad; parameters: dose 20 mg/kg, dosed compound name [14C]Sunitinib; settings: in vivo, po
How it was run: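 Sprague Dawley (albino) and Lister Hooded (pigmented) rats, ca 7-8 weeks old, 179-310 g, acclimated 7 days. Single gavage dose of [14C]sunitinib L-malate (15 mg freebase/kg, 100 µCi/kg). One male and one female killed by CO2 per time point: albino at 3, 6, 24, 72, 168 h; pigmented at 24, 72, 168, 336 h. Carcasses frozen in solid CO2/hexane, 30 µm sagittal sections freeze-dried. Tissue radioactivity read by quantitative whole-body autoradiography against regression of standards, mean background subtracted.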

Pancreas = assay: Drug concentration in female albino rat pancreas assessed as radioactivity per gram of tissue at 20 mg/kg administered as single dose via gastric gavage measured after 3 hrs by autoradiographic analysis; assay type: ADME, organism-based; parameters: dose 20 mg/kg, dosed compound name [14C]Sunitinib; settings: in vivo, po; how it was run: as §2
[6] = Drug concentration in male Lister Hooded pigmented rat skeletal muscle assessed as radioactivity per gram of tissue at 20 mg/kg administered as single dose via gastric gavage measured after 24 hrs by autoradiographic analysis; assay type: ADME, organism-based; parameters: dose 20 mg/kg, dosed compound name [14C]Sunitinib; settings: in vivo, po
Small intestine = assay: Drug concentration in male Lister Hooded pigmented rat small intestine assessed as radioactivity per gram of tissue at 20 mg/kg administered as single dose via gastric gavage measured after 24 hrs by autoradiographic analysis; assay type: ADME, organism-based; parameters: dose 20 mg/kg, dosed compound name [14C]Sunitinib; settings: in vivo, po
Heart = assay: Drug concentration in male albino rat heart assessed as radioactivity per gram of tissue at 20 mg/kg administered as single dose via gastric gavage measured after 6 hrs by autoradiographic analysis; assay type: ADME, organism-based; parameters: dose 20 mg/kg, dosed compound name [14C]Sunitinib; settings: in vivo, po
Large intestine = assay: Drug concentration in male albino rat large intestine assessed as radioactivity per gram of tissue at 20 mg/kg administered as single dose via gastric gavage measured after 6 hrs by autoradiographic analysis; assay type: ADME, organism-based; parameters: dose 20 mg/kg, dosed compound name [14C]Sunitinib; settings: in vivo, po
Ovary [7] = assay: Drug concentration in female albino rat ovary assessed as radioactivity per gram of tissue at 20 mg/kg administered as single dose via gastric gavage measured after 6 hrs by autoradiographic analysis; assay type: ADME, organism-based, Female gonad; parameters: dose 20 mg/kg, dosed compound name [14C]Sunitinib; settings: in vivo, po; how it was run: as §2
Adrenal [8] = assay: Drug concentration in female albino rat adrenal assessed as radioactivity per gram of tissue at 20 mg/kg administered as single dose via gastric gavage measured after 6 hrs by autoradiographic analysis; assay type: ADME, organism-based; parameters: dose 20 mg/kg, dosed compound name [14C]Sunitinib; settings: in vivo, po; how it was run: as §1
Brain [9] = assay: Drug concentration in female albino rat brain assessed as radioactivity per gram of tissue at 20 mg/kg administered as single dose via gastric gavage measured after 6 hrs by autoradiographic analysis; assay type: ADME, organism-based; parameters: dose 20 mg/kg, dosed compound name [14C]Sunitinib; settings: in vivo, po; how it was run: as §1
Kidney = assay: Drug concentration in female albino rat kidney assessed as radioactivity per gram of tissue at 20 mg/kg administered as single dose via gastric gavage measured after 6 hrs by autoradiographic analysis; assay type: ADME, organism-based; parameters: dose 20 mg/kg, dosed compound name [14C]Sunitinib; settings: in vivo, po; how it was run: as §2
Stomach = assay: Drug concentration in female albino rat stomach assessed as radioactivity per gram of tissue at 20 mg/kg administered as single dose via gastric gavage measured after 72 hrs by autoradiographic analysis; assay type: ADME, organism-based; parameters: dose 20 mg/kg, dosed compound name [14C]Sunitinib; settings: in vivo, po
Adrenal [10] = assay: Drug concentration in female albino rat adrenal assessed as radioactivity per gram of tissue at 20 mg/kg administered as single dose via gastric gavage measured after 168 hrs by autoradiographic analysis; assay type: ADME, organism-based; parameters: dose 20 mg/kg, dosed compound name [14C]Sunitinib; settings: in vivo, po; how it was run: as §1
[11] = Drug concentration in female Lister Hooded pigmented rat eye assessed as radioactivity per gram of tissue at 20 mg/kg administered as single dose via gastric gavage measured after 24 hrs by autoradiographic analysis; assay type: ADME, organism-based; parameters: dose 20 mg/kg, dosed compound name [14C]Sunitinib; settings: in vivo, po
How it was run: (§3)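 Lister Hooded (pigmented) rats, ca 7-8 weeks old, acclimated 7 days, given [14C]sunitinib L-malate by gastric gavage at 20 mg/kg (15 mg freebase/kg, 100 µCi/kg). One male and one female killed by CO2 at 24, 72, 168 and 336 h. Carcasses frozen in solid CO2/hexane and embedded in frozen cellulose. 30 µm sagittal cryosections were freeze-dried. Tissue radioactivity measured by quantitative whole-body autoradiography against calibration standards, with background subtracted.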

Adrenal [12] = assay: Drug concentration in male albino rat adrenal assessed as radioactivity per gram of tissue at 20 mg/kg administered as single dose via gastric gavage measured after 72 hrs by autoradiographic analysis; assay type: ADME, organism-based; parameters: dose 20 mg/kg, dosed compound name [14C]Sunitinib; settings: in vivo, po
Zone of skin = assay: Drug concentration in male albino rat abdomen skin assessed as radioactivity per gram of tissue at 20 mg/kg administered as single dose via gastric gavage measured after 72 hrs by autoradiographic analysis; assay type: ADME, organism-based; parameters: dose 20 mg/kg, dosed compound name [14C]Sunitinib; settings: in vivo, po
Adrenal [13] = assay: Drug concentration in male albino rat adrenal assessed as radioactivity per gram of tissue at 20 mg/kg administered as single dose via gastric gavage measured after 24 hrs by autoradiographic analysis; assay type: ADME, organism-based; parameters: dose 20 mg/kg, dosed compound name [14C]Sunitinib; settings: in vivo, po
[14] = Drug concentration in female albino rat eye assessed as radioactivity per gram of tissue at 20 mg/kg administered as single dose via gastric gavage measured after 24 hrs by autoradiographic analysis; assay type: ADME, organism-based; parameters: dose 20 mg/kg, dosed compound name [14C]Sunitinib; settings: in vivo, po; how it was run: as §2
[15] = Drug concentration in female Lister Hooded pigmented rat preputial gland assessed as radioactivity per gram of tissue at 20 mg/kg administered as single dose via gastric gavage measured after 24 hrs by autoradiographic analysis; assay type: ADME, organism-based; parameters: dose 20 mg/kg, dosed compound name [14C]Sunitinib; settings: in vivo, po; how it was run: as §3
Liver [16] = assay: Drug concentration in female albino rat liver assessed as radioactivity per gram of tissue at 20 mg/kg administered as single dose via gastric gavage measured after 72 hrs by autoradiographic analysis; assay type: ADME, organism-based; parameters: dose 20 mg/kg, dosed compound name [14C]Sunitinib; settings: in vivo, po; how it was run: as §2

A t1/2 lambda z (Rattus norvegicus) of 9 h, a Radiolabel recovery (Liver [1]) of 0.22 ugequiv and a Radiolabel recovery [2] of 8.5% were found for `CCN(CC)CCNC(=O)c1c(C)[nH]c(/[14CH]=C2\C(=O)Nc3ccc(F)cc32)c1C.O=C(O)C[C@H](O)C(=O)O` in this work. The Radiolabel recovery (Liver [3]) was 1.7 ugequiv, the Radiolabel recovery (Brain [4]) was 0.52 ugequiv and the Radiolabel recovery (Lung) was 28.98 ugequiv. It also gave a Radiolabel recovery (Ovary [5]) of 10.92 ugequiv, a Radiolabel recovery (Pancreas) of 13.45 ugequiv and a Radiolabel recovery [6] of 0.3 ugequiv. The Radiolabel recovery (Small intestine) was 0.82 ugequiv, the Radiolabel recovery (Heart) was 4.61 ugequiv and the Radiolabel recovery (Large intestine) was 5.38 ugequiv. It also gave a Radiolabel recovery (Ovary [7]) of 11.63 ugequiv, a Radiolabel recovery (Adrenal [8]) of 26.74 ugequiv and a Radiolabel recovery (Brain [9]) of 0.43 ugequiv. The Radiolabel recovery (Kidney) was 16.48 ugequiv, the Radiolabel recovery (Stomach) was 0.15 ugequiv and the Radiolabel recovery (Adrenal [10]) was 0.33 ugequiv. For the same compound, the Radiolabel recovery [11] was 31.8 ugequiv, the Radiolabel recovery (Adrenal [12]) was 1.52 ugequiv and the Radiolabel recovery (Zone of skin) was 0.27 ugequiv. It also gave a Radiolabel recovery (Adrenal [13]) of 4.11 ugequiv, a Radiolabel recovery [14] of 0.43 ugequiv and a Radiolabel recovery [15] of 4.5 ugequiv. It also gave a Radiolabel recovery (Liver [16]) of 0.37 ugequiv.
